Source: ChEMBL document CHEMBL1155883, “5-Alkyl-6-benzyl-2-(2-oxo-2-phenylethylsulfanyl)pyrimidin-4(3H)-ones, a series of anti-HIV-1 agents of the dihydro-alkoxy-benzyl-oxopyrimidine family with peculiar structure-activity relationship profile” (J Med Chem, 2008)

How the values were obtained:
[1] = test system: Human immunodeficiency virus type 1 reverse transcriptase (Human immunodeficiency virus 1), Q72547 [Y181I]
[2] = test system: Human immunodeficiency virus 1; test: Resistance index, ratio of ID50 for reverse transcriptase L100I mutant to IC50 for wild-type HIV1 reverse transcriptase
Procedure, shortened: (§1)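 Recombinant wt and K103N, L100I or Y181I HIV-1 RT (>95% pure), 2-4 nM. RNA-dependent DNA polymerase assay on 0.5 µg poly(rA)/oligo(dT) 10:1 (0.3 µM 3'-OH ends) with 10 µM [3H]-dTTP and 8% final DMSO. Aliquots taken every 2 min. Inhibitor range 0.2-5× ID50, fitted to a noncompetitive model. Fold resistance is mutant ID50 divided by wt ID50.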

[3] = Cytotoxicity against human MT4 cells by MTT assay; format: cell-based
Procedure, shortened: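 Mock-infected MT-4 cells were exposed to a range of compound concentrations. Viability was read by MTT at day 5. CC50 is the concentration that kills 50% of uninfected cells. The top concentration was limited by compound precipitation in culture medium. Means ± SD from at least two or three experiments.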

[4] = molecular target: Human immunodeficiency virus type 1 reverse transcriptase (Human immunodeficiency virus 1) (UniProt Q72547)
[5] = test system: Human immunodeficiency virus 1; test: Antiviral activity against HIV1 NL4-3 in human MT4 cells assessed as inhibition of virus-induced cytopathogenicity by MTT assay; format: functional, organism-based; details: Human immunodeficiency virus 1, NL4-3, MT4
Procedure, shortened: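 MT-4 lymphoid cells infected with wild-type HIV-1 NL4-3 in the presence of a range of compound concentrations. Viable cells were counted by MTT colorimetric read-out at day 5 post-infection. EC50 is the concentration giving 50% protection from virus-induced cytopathic effect. Means ± SD from at least two or three experiments.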

[6] = test system: Human immunodeficiency virus 1; test: Resistance index, ratio of ID50 for reverse transcriptase K103N mutant to IC50 for wild-type HIV1 sreverse transcriptase
Procedure, shortened: as §1

[7] = test system: Human immunodeficiency virus 1; test: Antiviral activity against HIV1 isolates with reverse transcriptase Y181C mutation in human MT4 cells assessed as inhibition of virus-induced cytopathogenicity by MTT assay; format: functional, organism-based; details: Human immunodeficiency virus 1, MT4
Procedure, shortened: (§2)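 MT-4 lymphoid cells infected with HIV-1 carrying RT K103N, Y181C or Y188L, in the presence of different drug concentrations. Viable cells counted at day 5 postinfection by MTT colorimetric assay. EC50 is the concentration that inhibits 50% of the HIV-induced cytopathic effect.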

[8] = test system: Human immunodeficiency virus 1; test: Resistance index, ratio of EC50 for drug-resistant HIV1 isolate with reverse transcriptase Y188L mutation to EC50 for wild type HIV1 NL4-3; format: functional
Procedure, shortened: (§3)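 Fold resistance is the EC50 against the K103N, Y181C or Y188L mutant strain divided by the EC50 against wt NL4-3. Each EC50 is from MT-4 cells infected in the presence of different drug concentrations, with viability read by MTT at day 5 postinfection.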

[9] = Selectivity index, ratio of CC50 for human MT4 cells to EC50 for HIV1 NL4-3; format: toxicity, cell-based; details: read-out: Ratio CC50/EC50
Procedure, shortened: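 Computed as CC50/EC50. CC50 comes from MTT viability of mock-infected MT-4 cells and EC50 from MTT protection of NL4-3-infected MT-4 cells, both read at day 5.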

[10] = test system: Human immunodeficiency virus 1; test: Antiviral activity against HIV1 isolates with reverse transcriptase K103N mutation in human MT4 cells assessed as inhibition of virus-induced cytopathogenicity by MTT assay; format: functional, organism-based; details: Human immunodeficiency virus 1, MT4
Procedure, shortened: as §2

[11] = test system: Human immunodeficiency virus 1; test: Antiviral activity against HIV1 isolates with reverse transcriptase Y188L mutation in human MT4 cells assessed as inhibition of virus-induced cytopathogenicity by MTT assay; format: functional, organism-based; details: Human immunodeficiency virus 1, MT4
Procedure, shortened: as §2

[12] = test system: Human immunodeficiency virus 1; test: Resistance index, ratio of EC50 for drug-resistant HIV1 isolate with reverse transcriptase Y181C mutation to EC50 for wild type HIV1 NL4-3; format: functional
Procedure, shortened: as §3

[13] = test system: Human immunodeficiency virus type 1 reverse transcriptase (Human immunodeficiency virus 1), Q72547 [L100I]
[14] = test system: Human immunodeficiency virus type 1 reverse transcriptase (Human immunodeficiency virus 1), Q72547 [K103N]
[15] = test system: Human immunodeficiency virus 1; test: Resistance index, ratio of EC50 for drug-resistant HIV1 isolate with reverse transcriptase K103N mutation to EC50 for wild type HIV1 NL4-3; format: functional
Procedure, shortened: as §3

[16] = test system: Human immunodeficiency virus 1; test: Resistance index, ratio of ID50 for reverse transcriptase Y181I mutant to IC50 for wild-type HIV1 reverse transcriptase
Procedure, shortened: as §1

| SMILES | ID50 [1] | Ratio [2] | CC50 [3] | ID50 [4] | EC50 [5] | Ratio [6] | EC50 [7] | Ratio EC50 [8] | selectivity ratio [9] | EC50 [10] | EC50 [11] | Ratio EC50 [12] | ID50 [13] | ID50 [14] | Ratio EC50 [15] | Ratio [16] |
| --- | --- | --- | --- | --- | --- | --- | --- | --- | --- | --- | --- | --- | --- | --- | --- | --- |
| CC(C)c1c(Cc2c(F)cccc2Cl)nc(SCC(=O)c2ccccc2)[nH]c1=O | > 40 µM | 1300 | > 12 µM | 0.001 µM | 0.005 µM | 4500 | 0.21 µM | 1540 | > 2400 | 3.29 µM | 7.7 µM | 42 | 1.3 µM | 4.5 µM | 658 |  |
| COc1ccc(CCSc2nc(Cc3c(Cl)cccc3Cl)c(C)c(=O)[nH]2)cc1 |  |  | > 57 µM |  | < 0.00014 µM | 123 |  | 49286 | > 407000 |  |  |  |  |  | 6214 | 58 |
| COc1ccc(C(=O)CSc2nc(Cc3c(F)cccc3F)c(C(C)C)c(=O)[nH]2)cc1 | > 40 µM |  | 33 µM | 0.026 µM | 0.002 µM | 1440 | 0.067 µM | 7350 | 16500 | 17.5 µM | 14.7 µM | 33 | > 40 µM | 37.3 µM | 8750 |  |
| CCc1c(Cc2c(Cl)cccc2Cl)nc(SCC(=O)c2ccccc2)[nH]c1=O | 0.33 µM | 50 | > 52 µM | 0.071 µM | 0.007 µM | 26 | 0.046 µM | 714 | > 7430 | 1.2 µM | 5 µM | 7 | 3.54 µM | 1.88 µM | 171 | 5 |
| CCc1c(Cc2c(Cl)cccc2Cl)nc(SCC(=O)c2ccc(F)cc2)[nH]c1=O | 0.24 µM | 43 | > 55 µM | 0.042 µM | 0.007 µM | 43 | 0.49 µM | 5186 | > 7860 | 4.7 µM | 36.3 µM | 70 | 1.82 µM | 1.79 µM | 671 | 6 |
| Cc1c(Cc2c(Cl)cccc2Cl)nc(SCC(=O)c2ccccc2)[nH]c1=O | 1.38 µM | 34 | > 60 µM | 0.23 µM | 0.038 µM | 53 | 0.48 µM | 232 | > 1580 | 3.79 µM | 8.82 µM | 13 | 7.8 µM | 12 µM | 100 | 6 |
| CCc1c(Cc2c(F)cccc2Cl)nc(SCC(=O)c2ccccc2)[nH]c1=O | > 40 µM | 1210 | > 12 µM | 0.008 µM | 0.012 µM |  | 0.39 µM | 782 | > 1000 | 1.2 µM | 9.38 µM | 32 | 9.7 µM | > 40 µM | 100 |  |
| CC(C)c1c(Cc2c(Cl)cccc2Cl)nc(SCC(=O)c2ccccc2)[nH]c1=O | 16.8 µM | 326 | > 56 µM | 0.031 µM | 0.004 µM | 894 | 0.11 µM | 1375 | > 14000 | 5.1 µM | 5.5 µM | 27 | 10.1 µM | 27.7 µM | 1275 | 542 |
